Screening data from PubChem.
The list is not random: actives were taken first. Their share in the collection is about 2.6%.
E-sel inducer: induces E-selectin expression in human endothelial cells; activation, % at 7.58 µM; P16581; HUVEC E-selectin immunofluorescence imaging; normalized: neutral wells 0, TNF-alpha wells 100; 260,000 tested, 0.37% active;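 active = mean E-selectin-positive cell signal at least 10% of the positive control, reached in at least 60% of replicates, without over 20% cell loss; inconclusive = no rule given, readout overlaps actives, possibly toxicity-flagged; inactive = the rest, including those meeting only one limit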
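Test system: HUVEC; input: 3,000 HUVEC/well; measured by: immunofluorescence imaging; read-out: % PE-positive cells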
miR-122 sensor: miR-122 inhibition in Huh7 cells; AID 602342; Huh7 miR-122 Renilla luciferase sensor, 48 h; neutral wells = 0, positive control = 100; 340,000 tested, 0.3% active; activation (reporter increase), % at 12.5 µM;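 active = mean replicate activation score at least 90 and every replicate individually at or above 90; inconclusive = only one of the two criteria met; inactive = neither criterion met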;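 note: higher luciferase means less miR-122 activity so hits act as miR-122 inhibitors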
DENV2 CPE rescue: inhibitors of DENV2 cytopathic effect | DENV2-infected cells, cytopathic effect rescue, plate reader | CPE inhibition, % at 9.99 µM | 350,000 tested, 1.7% active | AID 651640; in the data active = CPE inhibition above about 20%, passing the limit was not always enough; inconclusive = no clear call, values can overlap the other calls; tested in BHK-21 cells;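 note: 0% = median of neutral control wells and 100% = median of positive control wells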
GSIS activator: primary screen for activators of insulin secretion dependent on glucose, INS-1E cells, GLuc reporter luminescence. INS-1E GLuc reporter insulin secretion, 2-3 h. activation, % at 16.6 µM. 370,000 tested, 0.61% active. AID 743287;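 active = lowest replicate activation of at least 40%, so every replicate reaches that level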;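 note: 0% = median of neutral control wells and 100% = median of IBMX positive control wells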
ERAP1 inh: blocks human ERAP1 aminopeptidase activity; recombinant ERAP1, Leu-AMC fluorescence, 60 min; inhibition, % at 10.7 µM; 340,000 tested, 0.15% active;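 active = mean replicate inhibition of at least 30%, or all replicates individually reaching that 30% level; inactive = mean below 30% and not every replicate reaching it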;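 note: 0% = neutral control wells and 100% = L-leucinethiol positive control wells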
F508del corr: correctors of CFTR F508del function in bronchial epithelial cells; CFBE cells, YFP halide quenching; stimulated with forskolin plus potentiator P3; % fluorescence drop versus neutral controls; activity (quench increase), % at 7.58 µM; 350,000 tested, 0.36% active; AID 720511;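 active = mean added fluorescence quench of at least 8% versus neutral control, with both replicates also reaching 8%; inconclusive = only one of the mean or replicate conditions met; inactive = mean below 8% and not both replicates reaching 8%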;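 note: cells transiently co-express mutant CFTR-F508del with the halide-sensitive YFP; corrector assay measuring rescue of mutant channel to the surface after 24 h compound exposure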
miR-27b qPCR: miR-27b effect in Huh7 as miR-122 inhibitor selectivity check; Huh7 miR-27b levels, qRT-PCR, 48 h; shares compounds with miR-122 sensor; relative miR-27b level (unnormalised ratio), ratio at 35 µM; 35 tested, under 10 active;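 active = compounds lowering miR-27b whose fitted half-maximal dose is at most twice their top tested dose; inconclusive = flat curve with moderate drop, or poor fit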
The depositor's hits bear a star; u = inconclusive; x = no result shown; ! = repeats disagree; [ ] = remark or other dose.

SMILES | E-sel inducer | miR-122 sensor | DENV2 CPE rescue | GSIS activator | ERAP1 inh | F508del corr | others
O=c1ccc2cc(OC3O[C@H](CO)[C@@H](O)[C@H](O)[C@H]3O)c(O)cc2o1 (some centres not stated) | 1 | -1 | 8 | x | 79* | -4
NC(N)=N/N=C/c1ccc(N(c2ccccc2)c2ccccc2)cc1 | 1 | x | 3 | 321* | -33 | -2
C=CCN1[C@@H]2CN(C(=O)NC(C)C)C[C@H]1C2c1ccccc1 (some centres not stated) | x | x | x | 11 | x | x
O=c1[nH]c2ccccc2n1C1CCN(C(c2cccc3ccccc23)c2nnnn2-c2ccc3c(c2)OCCO3)CC1 (configuration not stated) | 23 | -12 | 25* | -8 | 1 | 5
CNc1ccc2oc(C[C@H]3O[C@@]4(CC[C@H]3C)O[C@H]([C@H](C)C(=O)c3ccc[nH]3)[C@H](C)C[C@H]4C)nc2c1C(=O)O | 1 | -23 | 43* | x | 2 | 3
CN(C)CC#Cc1ccc([C@@H]2[C@H]3CN(C(=O)Cc4ccccn4)CCCCN3[C@H]2CO)cc1 | 0 | 6[16.7 µM] | 30* | 10 | -1 | -1
CS(=O)(=O)N1C[C@@H]2C(c3ccc(Br)cc3)[C@H](C1)N2CC1CC1 (some centres not stated) | x | x | x | 3 | x | x
O=c1[nH]c2ccccc2n1C1CCN(C(c2cc3ccccc3o2)c2nnnn2-c2ccc3c(c2)OCCO3)CC1 (configuration not stated) | 0 | -11 | -12 | 10 | 0 | 2
COc1ccccc1CN1[C@H](CO)[C@@H](c2ccccc2)C12CN(C(=O)Cc1ccccc1)C2 | 1 | x | 1 | -4 | -3 | 1
O=C(Cc1ccccn1)N1CCCCN2[C@H](CO)[C@@H](c3ccc(-c4ccccc4)cc3)[C@H]2C1 | 0 | 4[16.7 µM] | 6 | 14 | -1 | 0
COc1cccc(-c2ccc([C@H]3[C@@H](CO)N4CCCCN(C(=O)Cc5ccncc5)C[C@@H]34)cc2)c1 | 0 | 7[16.7 µM] | 27* | 5 | -3 | 0
COC(=O)CC(NC(=S)N1CC2C[C@@H](C1)Cn1c2cccc1=O)C(=O)OC (some centres not stated) | 0 | x | -6 | x | 0 | -2
COc1ccc(N2C(=O)CC(=O)NC2=O)cc1 | x | 236* | x | x | x | x
O=C([C@H]1N[C@H]2c3cccc(=O)n3C[C@H]2[C@@H]1CO)N1CCCCC1 | x | x | x | 3 | x | x
Cc1[nH]c2ccc(O)cc2c1CCN | 0 | 1 | 55* | x | 6 | -3
CCN(CCCl)c1cc(CN(C)C)cc(NC(=O)c2ccc(C(=O)Nc3cc(CN(C)C)cc(N(CC)CCCl)c3)cc2)c1 | 0 | -1 | 7 | 19 | 49* | -1
Cc1nc(C)c(C(=O)NN=Cc2ccc(N(CCCl)CCCl)cc2)s1 | 0 | x | -8 | -6 | -1 | 8.7*
Cc1ccc(/C=C2\C(=O)NC(=O)N(Cc3ccccc3Cl)C2=O)o1 | x | x | 0 | -1 | 50* | 3
COC(=O)[C@H]1[C@H](CO)[C@H]2Cn3c(ccc(C4=CCCCC4)c3=O)[C@@H]1N2CC1CCCCC1 | -1 | x | -7 | -10 | 4 | 0
COC(=O)[C@H]1[C@H](CO)[C@H]2Cn3c(ccc(-c4ccc(OC)cc4)c3=O)[C@@H]1N2C(=O)c1ccccc1F | 0 | 5[16.7 µM] | 6 | 7 | 0 | 1
CC(=O)OC1CC(OC2C(O)CC(OC3C(O)CC(OC4CCC5(C)C(CCC6C5CC(O)C5(C)C(C7=CC(=O)OC7)CCC65O)C4)OC3C)OC2C)OC(C)C1OC1OC(CO)C(O)C(O)C1O (configuration not stated) | 13 | 126* | 2 | x | 2 | -2
Cc1c(CCC(=O)N2C[C@H]3C[C@@H](C2)c2cccc(=O)n2C3)c(=O)oc2c(C)c(O)ccc12 | x | -1 | 56* | -9 | -16 | 0
CCN(CC)S(=O)(=O)c1ccc(C)c(NCC(=O)Nc2ccc(C#N)c(Cl)c2)c1 | 15 | 119* | x | -35 | x | x
COC(=O)C1=C(c2cccc(OCc3ccccc3)c2)C[C@@H]2CC[C@H]1N2C(=O)NCc1ccc(Cl)cc1 | 0 | x | 25* | 4 | -2 | -2
COc1ccc(-c2ccc([C@H]3[C@@H](CO)N4CCCCN(C(=O)Cc5ccccc5)C[C@@H]34)cc2)cc1 | -1 | -6[16.7 µM] | 5 | -11 | 3 | -2
SMILES | E-sel inducer | miR-122 sensor | DENV2 CPE rescue | GSIS activator | ERAP1 inh | F508del corr | others
O=C(CN1CCOCC1)Nc1ccc(Br)cc1C(=O)c1ccccc1 | x | 100* | x | -14 | x | x | miR-27b qPCR=0.94
COC(=O)[C@H]1[C@H](CO)[C@H]2Cn3c(ccc(C4=CCCC4)c3=O)[C@@H]1N2C(=O)C1CCCCC1 | 0 | x | x | 3 | x | x
O=C(NC1CCCCC1)N1Cc2cc(-c3cccc(F)c3)ccc2-n2nncc2C1 | 1 | 10 | 4 | 3 | 1 | 0
C[C@@H]1CN([C@@H](C)CO)C(=O)c2c(c3ccccc3n2C)-c2ccccc2CO[C@H]1CN(C)C(=O)Oc1ccccc1 | 0 | x | -4 | -32 | -4 | -1
C/C=C/c1ccc(C2[C@@H]3CN(C(=O)CN(C)C)C[C@H]2N3)cc1 (some centres not stated) | 0 | x | 2 | 6 | 3 | 0
C[C@]12CC[C@H](O)C[C@H]1CC[C@@H]1[C@@H]2CC[C@]2(C)[C@@H](C3=CC(=O)OC3)CC[C@]12O | 0 | 123* | -6 | x | -3 | -1
Cc1cccn2c(=O)c3c(nc12)N1CCc2ccccc2C1C1(C3)C(=O)NC(=O)N(C)C1=O (configuration not stated) | x | -3 | x | 1 | x | x
O=C(Cc1cccnc1)N1CCCCN2[C@H](CO)[C@H](c3ccc(/C=C/c4ccccc4)cc3)[C@H]2C1 | -1 | -1[16.7 µM] | 25* | -12 | 0 | 1
CN=C1CN(O)C(c2ccccc2)c2cc(Cl)ccc2N1 (configuration not stated) | 0 | 111* | 1 | -9 | -3 | 1
CCOC(=O)c1c(/N=C/c2c(O)n(-c3ccc(F)cc3)c(=S)[nH]c2=O)sc2c1CCCC2 | x | -7 | x | 75* | x | x
COc1ccc(/C=C2\C(=O)NC(=S)N(C)C2=O)cc1C | x | x | x | 2 | 34* | 1
COC(=O)C1=C(c2ccc(F)cc2OCc2ccccc2)C[C@@H]2CC[C@H]1N2C(=O)N1CCC(O)(c2ccc(Cl)cc2)CC1 | 0 | -4 | 77* | 3 | 0 | 1
CC(=O)N1CCN(CC(=O)Nc2ccc(C#N)c(Cl)c2)CC1 | -3 | x | 5 | 7 | -4 | -1
O=C(Cc1cccnc1)N1CCCCN2[C@H](CO)[C@@H](c3ccc(/C=C/c4ccccc4)cc3)[C@@H]2C1 | -1 | -2[16.7 µM] | -9 | -11 | -1 | 0
CC(C)c1oc(=O)cc2c1[C@@H](O)[C@H]1OC(=O)[C@@]3(C)C[C@@H](O)[C@@H](O)[C@@]2(C)C13 (some centres not stated) | 0 | x | 87* | -15 | 3 | -1
CCOC(=O)c1c(-c2ccc(OC)cc2)oc2ccc(OC(=O)N(C)C)cc12 | x | 2 | x | 10 | x | x
